Legend:
H2O2 treated H9c2 cells [1] = assay: Intracellular ROS, DHE probe; assay type: cell-based; details: DHE staining, 4 h treatment, n = 5
Summary of the method: (§1)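 H9c2 cells cultured 24 h, then exposed to test compound for 4 h. Stained with a fluorescent probe: DHE for ROS, O38 for NO. Fluorescence microscopy, with mean fluorescence intensity taken per image. n = 5.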

H2O2 treated H9c2 cells [2] = assay: Intracellular NO, O38 probe; assay type: cell-based; details: 4 h treatment, n = 5
Summary of the method: as §1

H2O2 treated H9c2 cells [3] = assay: Intracellular ONOO-/RNS, O58 probe; assay type: cell-based; details: 4 h treatment, n = 5
Summary of the method: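 H9c2 cells (high-glucose DMEM, 10% FBS) were seeded and grown 24 h, then treated 4 h. Cells were stained with BBoxiProbe O58 for ONOO−, imaged by fluorescence microscopy, and mean fluorescence intensity was quantified. n = 5.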

H9c2 cells [4] = assay: Cell protection under H2O2, CCK-8; assay type: cell-based; details: 10 µM equivalent of PBA or/and ISN, 500 µM H2O2, 24 h, n = 5
Summary of the method: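 H9c2 cells (high-glucose DMEM, 10% FBS) seeded at 5 × 10^3/well and grown 24 h. Medium then replaced with treatments at 10 µM PBA and/or ISN equivalent, followed by 500 µM H2O2, with PBS as control. After 24 h, cells were given fresh medium containing 10% CCK-8 for 4 h. Supernatant absorbance was read at 450 nm to calculate viability.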

H9c2 cells [5] = assay: Apoptosis by flow cytometry, Annexin V-PI staining; assay type: cell-based; details: H9c2 + H2O2, 24 h treatment, n = 3
H2O2-treated H9c2 cells = assay: Mitochondria-related cell injury probes; assay type: cell-based; details: 6 h treatment, n = 5; for mitochondrial membrane potential: JC-10 probe
Summary of the method: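 H9c2 cells were seeded and grown 24 h, then treated for 6 h and stained with JC-10. Fluorescence images were taken, and membrane potential was expressed as the ratio of red to green fluorescence intensity. n = 5.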

HUVECs [6] = assay: HUVEC migration; assay type: cell-based, human; details: H2O2 treated; scratch assay 24 h and Transwell assay 8 h; n = 5
Summary of the method: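 Two formats. Scratch: HUVECs pre-stained with green fluorescent dye and grown to a confluent monolayer. Gap scratched with a pipette tip, then fresh medium with test compound added. Fluorescence images at 0 and 24 h give the percentage of wound area healed. Transwell: 8.0-µm pores, 8 × 10^4 cells in serum-free medium above, 10% FBS medium with test compound below, 8 h. Migrated cells stained with 0.1% crystal violet and counted in five random fields. n = 5.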

HUVECs [7] = assay: Western blotting of VEGF, p-eNOS, eNOS; assay type: cell-based, human; details: H2O2 treated HUVECs, immunoblot; n = 3
Summary of the method: (§2)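 Lysates from HUVECs or H9c2 cells were protein-quantified by BCA. Equal amounts were run on SDS-PAGE and transferred to PVDF. Membranes were blocked with 5% non-fat milk and probed with primary and secondary antibodies. Bands were detected by ECL chemiluminescence and quantified by densitometry. n = 3.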

MI mice = assay type: in vivo, C57BL/6 mice
[8] = DLS and TEM of self-assembled nanoaggregates; assay type: physicochemical; details: self-assembly in aqueous solution; TEM images and DLS
cells = assay: NO release from culture medium of cells, Griess assay; assay type: cell-based; details: PDCs 10 µM
Summary of the method: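 PDCs (10 µM) were incubated with cells pretreated with PBS or H2O2 for 24 h. NO in the culture medium was measured by Griess assay at 0 h and 24 h.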

ABTS assay = details: test kit; n = 3
DPPH assay = details: PDCs 0-200 µM, DPPH 500 µM, 30 min in darkness, absorbance 517 nm; n = 3
Summary of the method: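 DPPH solution (500 µM before mixing) was combined with PDC solutions at 0, 5, 10, 25, 50, 100 and 200 µM and kept 30 min in darkness. Absorbance was read at 517 nm and scavenged DPPH calculated. Mean ± SEM, n = 3.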

H9c2 cells [9] = assay: Western blotting of oxidative stress, inflammation and apoptosis proteins; assay type: cell-based; details: H2O2 treated H9c2 cells, n = 3
Summary of the method: as §2

H9c2 cells [10] = assay: Mitochondria TEM and cellular ATP; assay type: cell-based
HUVECs [11] = assay: HUVEC survival under oxidative stress; assay type: cell-based, human; details: H2O2, calcein-AM/PI staining and CCK-8 assay; n = 5
Summary of the method: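 CCK-8: 5 × 10^3 cells/well plated 24 h, then medium with test compound (10 µM equivalent of PBA and/or ISN) and 500 µM H2O2 (PBS control). After 24 h, 10% CCK-8 for 4 h, absorbance at 450 nm. Live/dead: 1 × 10^5 cells/well plated 24 h, treated 24 h, calcein AM/PI stain 30 min, fluorescence imaging, dead/live ratio quantified. n = 5.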

HUVECs [12] = assay: Intracellular ROS, NO and RNS probes in HUVECs; assay type: cell-based, human; details: H2O2 treated HUVECs, O38 probe; n = 5
Summary of the method: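 HUVECs (endothelial cell medium, 5% FBS plus growth supplements) were seeded and grown 24 h, then treated 4 h. Cells were stained with BBoxiProbe O38 for NO, imaged by fluorescence microscopy, and mean fluorescence intensity was quantified. Mean ± SEM, n = 5.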

HUVECs [13] = assay: HUVEC tube formation assay; assay type: cell-based, human; details: H2O2-treated HUVECs on Matrigel, 6 h; n = 5
Summary of the method: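 HUVECs (2.5 × 10^4 per well) seeded on Matrigel-coated wells with test compound and incubated 6 h. Bright-field images from five random fields scored for tube length, branching length and junction number. n = 5.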

[14] = In vivo distribution of Cy5.5-labeled PDCs; parameters: species or system mice
Summary of the method: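 Male C57BL/6 mice (10-week-old), sham or MI, received Cy5.5-labelled PDCs by tail-vein injection. A scrambled-peptide (non-targeting) conjugate served as control, and dye-labelled conjugates were normalised to equal fluorescence by UV-Vis. At 2 h and 6 h mice were euthanised. Hearts, lungs, livers, spleens and kidneys were imaged ex vivo and average radiance quantified.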

[15] = immunofluorescence, 28 days after MI, n = 4

OCc1ccc(O)cc1 [4-HBA, 4-hydroxybenzyl alcohol]
intracellular ROS level (H2O2 treated H9c2 cells [1]): mitigate intracellular ROS in a concentration-dependent manner

O=[N+]([O-])O[C@@H]1CO[C@H]2[C@@H]1OC[C@@H]2O [ISN, isosorbide mononitrate, reference compound]
intracellular ROS level (H2O2 treated H9c2 cells [1]): did not change the level of ROS inside cells | intracellular level of NO (H2O2 treated H9c2 cells [2]): significantly increased the intracellular level of NO | intracellular concentration of peroxynitrite (ONOO-) / RNS (H2O2 treated H9c2 cells [3]): dramatically elevated the intracellular concentration of peroxynitrite | viability of H9c2 challenged with H2O2 (H9c2 cells [4]): increased the loss of myocytes | apoptosis percentage (H9c2 cells [5]): 32.2% | mitochondrial membrane potential (H2O2-treated H9c2 cells): negligible influence on the restoration of mitochondrial membrane potential | migration of HUVECs (HUVECs [6]): barely promoted the H2O2-inhibited migration of HUVECs | expression of VEGF and p-eNOS/eNOS ratio (HUVECs [7]): nor did it reverse the downregulated expression of angiogenesis-related proteins | ROS in heart tissue (MI mice; DHE staining, day 1 after MI, i.v. 200 µg/kg equivalent of ISN, n = 4): little effects on tissue abundance of ROS | RNS in heart tissue (MI mice; O56 staining, day 1 after MI, i.v. 200 µg/kg equivalent of ISN, n = 4): promoted vast generation of RNS | angiogenesis in the border zone of infarct region (CD31+ capillaries, α-SMA+ arterioles) (MI mice; [15]): didn’t have any effects of neovascularization

CSTSMLKAC [CTP-PBA-ISN]
diameter of spherical nanoaggregates [8]: 47 ± 4 nm | NO concentration in culture medium (cells; cells treated with H2O2, 24 h): significantly increased NO concentration | NO release in culture medium (cells; cells without H2O2 treatment, 24 h): moderated NO release | ROS clearance, ABTS assay (ABTS assay): dose-dependent manner | free radical clearance, DPPH assay (DPPH assay): dose-dependent manner | intracellular level of NO (H2O2 treated H9c2 cells [2]): significantly increased the intracellular level of NO | intracellular concentration of peroxynitrite (ONOO-) / RNS (H2O2 treated H9c2 cells [3]): did not increase the intracellular concentration of RNS | TNF-α and IL-6 protein expression (H9c2 cells [9]; immunoblot): capably reversed such elevation | intracellular expression of Nrf2, HO-1 and NQO-1 (H9c2 cells [9]; immunoblot): downregulated intracellular expression of Nrf2, HO-1 and NQO-1 | expression of BAX, Caspase3 and Bcl-2 (H9c2 cells [9]; western blotting): most effective in downregulation of apoptosis proteins (BAX, Caspase3) and upregulation of anti-apoptosis protein (Bcl-2) | viability of H9c2 challenged with H2O2 (H9c2 cells [4]): potent preservation of cell survival | apoptosis percentage (H9c2 cells [5]): 15.6% | cytoplasmic calcium level (H2O2-treated H9c2 cells; Fluo-4 AM staining): reversed the abnormal elevation of cytoplasmic calcium level | mitochondrial membrane potential (H2O2-treated H9c2 cells): potently restored the cross-membrane potential of mitochondria | mitochondrial ROS (H2O2-treated H9c2 cells; MitoSOX staining): most effective in blocking the H2O2-induced overproduction of ROS in mitochondria | ATP content (H9c2 cells [10]; H9c2 under H2O2, ATP assay kit, n = 3): increased ATP content | structure of mitochondria (H9c2 cells [10]; H9c2 under H2O2, TEM): preserved the normal structure of mitochondria | bio-viability and apoptosis of HUVECs under oxidative stress (HUVECs [11]): most effective in maintaining bio-viability and inhibiting apoptosis | intracellular NO delivery (HUVECs [12]): maximizing intracellular NO delivery | migration of HUVECs (HUVECs [6]): migration to the level similar to those of H2O2-untreated control | tube formation (pseudopod length, number of junction, degree of branch) (HUVECs [13]): facilitated recovery in pseudopod length, number of junction and degree of branch | expression of VEGF and p-eNOS/eNOS ratio (HUVECs [7]): remarkably upregulated | accumulation in other organs ([14]; sham and MI animals, extended time after injections, n = 3): accumulated in the kidneys, livers, and lungs | fibrotic area and infarct wall thickness (MI mice; Masson's trichrome, 28 days after MI, n = 4): reduced fibrotic area and increased infarct wall thickness | ultrastructure of myocardial mitochondria (MI mice; TEM of tissue slices, 3 days after MI): ameliorated myocardial fiber rupture, mitochondrial damage and increased mitochondrial numbers | apoptosis cardiomyocytes in infarcted myocardial tissue (MI mice; TUNEL staining, 3 days after MI, n = 4): lowest number of apoptosis cardiomyocytes | cross-sectional area of cardiomyocytes (MI mice; WGA staining, 28 days after MI, n = 5): smaller cross-sectional area of cardiomyocytes | OS proteins (NRF2, HO-1, NQO-1) and pro-inflammation cytokines (TNF-α, IL-6) in the heart (MI mice; Western blot, 1 day after MI, n = 3): significant decrease | protein expressions of CS, IDH2 and OGDH in heart tissues (MI mice; immunoblot, 3 days after MI, n = 3): facilitated recovery of these downregulated mitochondria related rate-limiting enzymes | angiogenesis in the border zone of infarct region (CD31+ capillaries, α-SMA+ arterioles) (MI mice; [15]): greatly promoted | macrophage phenotype (CD86 / CD206) (MI mice; [15]): established a M2-dominant macroenvironment | infarct area (MI mice; n = 3): greatly reduced

CSTSMLKAC [CTP-PBA]
intracellular concentration of peroxynitrite (ONOO-) / RNS (H2O2 treated H9c2 cells [3]): downregulation of RNS inside cells | viability of H9c2 challenged with H2O2 (H9c2 cells [4]): only partially restored the viability of H9c2 | apoptosis percentage (H9c2 cells [5]): 20.3% | mitochondrial membrane potential (H2O2-treated H9c2 cells): limited effects

CSTSMLKAC [Cy5.5-CTP-PBA-ISN]
fluorescent signal of infarcted hearts ([14]; MI mice, 2 h after injection via tail veins, ex vivo imaging): bright fluorescent signal

Reference: paper PMC12236005 (Journal of Nanobiotechnology, 2025)
